# Measured values: ChEMBL document CHEMBL1828575, “Design, synthesis and antiproliferative activities of biarylolefins based on polyhydroxylated and carbohydrate scaffolds” (Eur J Med Chem, 2011)
# Columns and labels:
# Format in all cases: functional
# LOX IMVI = assay: Antitumor activity against human LOXIMVI cells after 48 hrs by SRB assay
# Procedure, shortened: (§1)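 NCI60 panel in RPMI 1640 with 5% FBS and 2 mM L-glutamine. Cells were plated at 5000–40,000/well by doubling time, held 24 h, then time-zero plates were TCA-fixed. Five concentrations (10-fold or half-log dilutions of DMSO stocks) were applied for 48 h at 37 °C, 5% CO2. Cells were fixed with cold TCA (10% final adherent, 16% suspension) and stained with 0.4% SRB. Bound dye was dissolved in 10 mM Tris and read at 515 nm. GI50, TGI and LC50 were calculated per line.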
# MDA-MB-468 = assay: Antitumor activity against human MDA-MB-468 cells after 48 hrs by SRB assay; conditions: MDA-MB-468, 48 h; procedure, shortened: as §1
# SR [1] = assay: Cytotoxicity against human SR cells assessed as cellular growth at 10 uM after 48 hrs by SRB assay
# Procedure, shortened: (§2)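 NCI-60 panel lines grown in RPMI 1640 with 5% FBS and 2 mM L-glutamine. Plated at 5000–40,000 cells/well and preincubated 24 h at 37 °C, 5% CO₂, with time-zero plates fixed in TCA. Compounds, dissolved in DMSO and diluted in medium, were applied for 48 h. Cells were TCA-fixed (10% final for adherent, 16% for suspension) and stained with 0.4% SRB in 1% acetic acid. Dye was solubilised in 10 mM Tris base and read at 515 nm; growth was expressed as a percentage of untreated control.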
# [2] = Cytotoxicity against human NCI60 cells assessed as cellular growth at 10 uM after 48 hrs by SRB assay relative to untreated control; procedure, shortened: as §2
# SK-MEL-5 = assay: Antitumor activity against human SK-MEL-5 cells after 48 hrs by SRB assay; conditions: SK-MEL-5, 48 h
# Procedure, shortened: (§3)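 NCI60 panel cells grown in RPMI 1640 with 5% FBS and 2 mM L-glutamine, plated at 5000–40,000 cells/well and preincubated 24 h at 37 °C, 5% CO₂. Compound was added from DMSO at five concentrations, 10-fold or 1/2 log dilutions, then incubated 48 h.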
# K562 = assay: Cytotoxicity against human K562 cells assessed as cellular growth at 10 uM after 48 hrs by SRB assay
# Procedure, shortened: (§4)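 NCI60 single-dose screen of cells in RPMI 1640 with 5% FBS and 2 mM L-glutamine, preincubated 24 h at 37 °C, 5% CO₂. Cells were then exposed 48 h to compound added from DMSO stock. TCA-fixed, stained with 0.4% SRB in 1% acetic acid, dye solubilised in 10 mM Tris base and read at 515 nm. Growth is given as percent of untreated control.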
# BT-549 = assay: Cytotoxicity against human BT549 cells assessed as cellular growth at 10 uM after 48 hrs by SRB assay; procedure, shortened: as §4
# TK-10 = assay: Antitumor activity against human TK10 cells after 48 hrs by SRB assay; conditions: TK-10, 48 h; procedure, shortened: as §3
# NCI-H322M [3] = assay: Cytotoxicity against human NCI-H322M cells assessed as cellular growth at 10 uM after 48 hrs by SRB assay; procedure, shortened: as §2
# COLO 205 = assay: Antitumor activity against human COLO205 cells after 48 hrs by SRB assay; conditions: COLO 205, 48 h; procedure, shortened: as §1
# NCI-H322M [4] = assay: Antitumor activity against human NCI-H322M cells after 48 hrs by SRB assay; procedure, shortened: as §1
# KM12 = assay: Antitumor activity against human KM12 cells after 48 hrs by SRB assay; conditions: KM12, 48 h; procedure, shortened: as §1
# HL-60(TB) = assay: Cytotoxicity against human HL-60(TB) cells assessed as cellular growth at 10 uM after 48 hrs by SRB assay
# SR [5] = assay: Antitumor activity against human SR cells after 48 hrs by SRB assay; procedure, shortened: as §3
# DU-145 [6] = assay: Antitumor activity against human DU145 cells after 48 hrs by SRB assay; conditions: DU-145, 48 h; procedure, shortened: as §1
# OVCAR-5 = assay: Cytotoxicity against human OVCAR5 cells assessed as cellular growth at 10 uM after 48 hrs by SRB assay; procedure, shortened: as §2
# MOLT-4 = assay: Antitumor activity against human MOLT4 cells after 48 hrs by SRB assay; conditions: MOLT-4, 48 h; procedure, shortened: as §1
# CAKI-1 = assay: Antitumor activity against human Caki1 cells after 48 hrs by SRB assay; conditions: CAKI-1, 48 h; procedure, shortened: as §1
# OVCAR-8 = assay: Antitumor activity against human OVCAR8 cells after 48 hrs by SRB assay; conditions: OVCAR-8, 48 h; procedure, shortened: as §1
# U-251 = assay: Antitumor activity against human U251 cells after 48 hrs by SRB assay; conditions: U-251, 48 h; procedure, shortened: as §3
# HOP-62 = assay: Antitumor activity against human HOP62 cells after 48 hrs by SRB assay; conditions: HOP-62, 48 h; procedure, shortened: as §1
# A549 = assay: Cytotoxicity against human A549 cells assessed as cellular growth at 10 uM after 48 hrs by SRB assay; procedure, shortened: as §4
# DU-145 [7] = assay: Cytotoxicity against human DU145 cells assessed as cellular growth at 10 uM after 48 hrs by SRB assay; procedure, shortened: as §4
# [8] = read-out: LC50 (the source's name)
# [9] = read-out: pLC50 (the source's name) (converted)
smiles,measurement,setting,value
COc1ccc(/C(=C2/O[C@@H]([C@H]3COC(C)(C)O3)[C@H]3OC(C)(C)O[C@@H]23)c2cc(OC)c(OC)c(OC)c2)cc1O,GI50,LOX IMVI,5.18 µM
same,TGI,LOX IMVI,> 100 µM
same,CC50,LOX IMVI; [8],> 100 µM
same,GI50,MDA-MB-468; read-out: GI50,1.45 µM
same,CC50,MDA-MB-468; [8],80.6 µM
same,TGI,MDA-MB-468; read-out: TGI,34.1 µM
same,GI50,MDA-MB-468; read-out: pGI50 (converted),14.5 µM
same,CC50,MDA-MB-468; [9],> 100 µM
same,TGI,MDA-MB-468; read-out: pTGI (converted),33.9 µM
same,Activity,SR [1],25.4%
same,Activity,[2],57%
same,GI50,SK-MEL-5,2690 nM
same,LC50,SK-MEL-5,49.3 µM
same,TGI,SK-MEL-5,11.2 µM
same,Activity,K562,24.28%
same,Activity,BT-549,57.66%
same,GI50,TK-10; read-out: GI50,2.94 µM
same,CC50,TK-10; [8],> 100 µM
same,TGI,TK-10; read-out: TGI,81.4 µM
same,GI50,TK-10; read-out: pGI50 (converted),23.4 µM
same,CC50,TK-10; [9],> 100 µM
same,TGI,TK-10; read-out: pTGI (converted),61.7 µM
same,Activity,NCI-H322M [3],34.81%
same,CC50,COLO 205; [8],> 100 µM
same,TGI,COLO 205; read-out: TGI,> 100 µM
same,GI50,COLO 205; read-out: pGI50 (converted),17.8 µM
same,CC50,COLO 205; [9],> 100 µM
same,TGI,COLO 205; read-out: pTGI (converted),> 100 µM
same,GI50,NCI-H322M [4]; read-out: GI50,6.58 µM
same,CC50,NCI-H322M [4]; [8],> 100 µM
same,TGI,NCI-H322M [4]; read-out: TGI,> 100 µM
same,GI50,NCI-H322M [4]; read-out: pGI50 (converted),6.61 µM
same,CC50,NCI-H322M [4]; [9],> 100 µM
same,TGI,NCI-H322M [4]; read-out: pTGI,> 100 µM
same,GI50,KM12,3.99 µM
same,LC50,KM12,> 100 µM
same,TGI,KM12,> 100 µM
same,Activity,HL-60(TB),20.71%
same,GI50,SR [5]; read-out: GI50,6.27 µM
same,CC50,SR [5]; [8],> 100 µM
same,TGI,SR [5]; read-out: TGI,> 100 µM
same,GI50,SR [5]; read-out: pGI50 (converted),6.31 µM
same,CC50,SR [5]; [9],> 100 µM
same,TGI,SR [5]; read-out: pTGI,> 100 µM
same,GI50,DU-145 [6]; read-out: GI50,3.29 µM
same,CC50,DU-145 [6]; [8],> 100 µM
same,TGI,DU-145 [6]; read-out: TGI,13.8 µM
same,GI50,DU-145 [6]; read-out: pGI50 (converted),3.31 µM
same,CC50,DU-145 [6]; [9],> 100 µM
same,TGI,DU-145 [6]; read-out: pTGI (converted),13.2 µM
same,Activity,OVCAR-5,95.38%
same,LC50 (concentration killing 50% of cells),MOLT-4,> 100 µM
same,GI50,MOLT-4; read-out: GI50,6.93 µM
same,TGI,MOLT-4; read-out: TGI,> 100 µM
same,GI50,MOLT-4; read-out: pGI50 (converted),6.92 µM
same,CC50,MOLT-4; [9],> 100 µM
same,TGI,MOLT-4; read-out: pTGI,> 100 µM
same,GI50,CAKI-1; read-out: GI50,3.73 µM
same,CC50,CAKI-1; [8],29.8 µM
same,TGI,CAKI-1; read-out: TGI,> 100 µM
same,GI50,CAKI-1; read-out: pGI50 (converted),37.2 µM
same,CC50,CAKI-1; [9],> 100 µM
same,TGI,CAKI-1; read-out: pTGI (converted),> 100 µM
same,GI50,OVCAR-8; read-out: GI50,5.27 µM
same,CC50,OVCAR-8; [8],> 100 µM
same,TGI,OVCAR-8; read-out: TGI,> 100 µM
same,GI50,OVCAR-8; read-out: pGI50 (converted),5.25 µM
same,CC50,OVCAR-8; [9],> 100 µM
same,TGI,OVCAR-8; read-out: pTGI,> 100 µM
same,GI50,U-251,3.84 µM
same,TGI,U-251,48.2 µM
same,CC50,U-251; [8],> 100 µM
same,GI50,HOP-62,5.93 µM
same,TGI,HOP-62,25.5 µM
same,CC50,HOP-62; [8],96.8 µM
same,Activity,A549,84.24%
same,Activity,DU-145 [7],34.8%
